Assay results reported in ChEMBL document CHEMBL1148578, “Synthesis and biological evaluation of 6-(alkyn-1-yl)furo[2,3-d]pyrimidin-2(3H)-one base and nucleoside derivatives” (J Med Chem, 2006).

What was measured:
[1] = tested on: Human alphaherpesvirus 3; test: Antiviral activity against Varicella-Zoster virus YS strain; assay type: functional, organism-based; conditions: Human alphaherpesvirus 3, YS
[2] = tested on: Human betaherpesvirus 5; test: Antiviral activity against human cytomegalovirus AD169 strain; assay type: functional, organism-based; conditions: Human betaherpesvirus 5, AD169
In short: (§1)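 Virus was removed and medium with graded compound concentrations was added, in duplicate. After 7 days at 37 °C, cells were ethanol-fixed and Giemsa-stained, and cytopathogenicity was scored microscopically.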

[3] = tested on: Human betaherpesvirus 5; test: Antiviral activity against human cytomegalovirus Davis strain; assay type: functional, organism-based; conditions: Human betaherpesvirus 5, Davis; in short: as §1
[4] = tested on: Human alphaherpesvirus 3; test: Antiviral activity against Varicella-Zoster virus 07/1 strain; assay type: functional, organism-based; conditions: Human alphaherpesvirus 3, 07/1
In short: (§2)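 HEL cell monolayers were infected with VZV (TK⁻ strains YS/R and 07/1) for 2 h. Residual virus was then removed and medium with graded compound concentrations was added, in duplicate. After 5 days at 37 °C, cells were ethanol-fixed and Giemsa-stained, and plaques were counted microscopically.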

[5] = tested on: HEL; test: Cytotoxic activity against cultured human embryonic lung (HEL) cells; assay type: functional
In short: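 HEL cells were seeded at 5 × 10³/well and grown for 24 h, then exposed to graded compound concentrations for 3 days at 37 °C. MCC was the lowest concentration giving microscopically visible alteration of cell morphology.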

[6] = tested on: Human alphaherpesvirus 3; test: Antiviral activity against Varicella-Zoster virus YS/R strain; assay type: functional, organism-based; conditions: Human alphaherpesvirus 3, YS/R; in short: as §2

SMILES	EC50 [1] [µM]	EC50 [2] [µM]	EC50 [3] [µM]	EC50 [4] [µM]	CC50 [5] [µM]	MCC [5] [µM]	EC50 [6] [µM]
CCCCCCC#Cc1cc2cn([C@@H]3O[C@H](CO)[C@@H](O)[C@H]3O)c(=O)nc2o1	≥ 39	> 133	> 53	39	> 133	≥ 133	19
CCCCCCCCC#Cc1cc2cn([C@@H]3O[C@H](CO)[C@@H](O)[C@@H]3O)c(=O)nc2o1	≥ 11	> 12	12	11	> 124	49	3.7
CCCCC#Cc1cc2cn(C)c(=O)nc2o1	217	> 217	139	> 87	> 217	≥ 217	> 87
CCCCC#Cc1cc2cn([C@@H]3O[C@H](CO)[C@@H](O)[C@H]3O)c(=O)nc2o1	≥ 113	> 144	> 144	144	> 144	> 144	52
CCCCCCCCC#Cc1cc2cn([C@@H]3O[C@H](CO)[C@@H](O)[C@H]3O)c(=O)nc2o1	> 12	7.3	≥ 9.3	≥ 12	62	49	6.2
CCCCCCCCC#Cc1cc2cn(C)c(=O)nc2o1	> 175	> 175	> 175	> 70	> 175	> 175	> 175
CCCCCCCCCCC#Cc1cc2cn([C@@H]3O[C@H](CO)[C@@H](O)[C@@H]3O)c(=O)nc2o1	≥ 16	> 12	> 12	> 12	116	46	5.7
CCCCCCCCCCC#Cc1cc2cn([C@H]3C[C@H](O)[C@@H](CO)O3)c(=O)nc2o1	≥ 5.7	> 4.8	> 4.8	≥ 6	36	30	2.5
Nc1nc2c(ncn2COCCO)c(=O)[nH]1 [ACYCLOVIR]					> 889	> 222	
CCCCCCC#Cc1cc2cn(C)c(=O)nc2o1	≥ 89	31	37	> 77	> 194	194	23
O=c1[nH]c(=O)n([C@H]2C[C@H](O)[C@@H](CO)O2)cc1/C=C/Br [BRIVUDINE]	0.01			≥ 99	> 150	> 150	≥ 126
CCCCCCC#Cc1cc2cn([C@H]3C[C@H](O)[C@@H](CO)O3)c(=O)nc2o1	1.5	21	19	25	138	≥ 97	22
CCCCC#Cc1cc2cn([C@@H]3O[C@H](CO)[C@@H](O)[C@@H]3O)c(=O)nc2o1	> 144	> 144	> 144	> 144	> 144	> 144	63
CCCCC#Cc1cc2cn([C@H]3C[C@H](O)[C@@H](CO)O3)c(=O)nc2o1	87	> 150	> 150	≥ 135	> 150	> 150	90
CCCCCCCCCCC#Cc1cc2cn([C@@H]3O[C@H](CO)[C@@H](O)[C@H]3O)c(=O)nc2o1	> 4.6	> 4.6	> 4.6	4.6	44	12	3.5
CCCCCCCCCCC#Cc1cc2cn(C)c(=O)nc2o1	> 150	> 150	> 150	> 150	> 150	> 150	> 150
CCCCCCC#Cc1cc2cn([C@@H]3O[C@H](CO)[C@@H](O)[C@@H]3O)c(=O)nc2o1	≥ 43	> 53	> 53	34	> 53	133	21
CCCCCCCCC#Cc1cc2cn([C@H]3C[C@H](O)[C@@H](CO)O3)c(=O)nc2o1	2.7	7.4	7.6	> 13	77	52	6.5
Nc1nc2c(ncn2COC(CO)CO)c(=O)[nH]1 [GANCICLOVIR]			8.7		> 197	> 197	
